Most compounds without a hit are left out; they make up all but 3% or so of the library.
SENP7 block = inhibitors of human SENP7 protease. Q9BQF6. recombinant SENP7, Z-RLRGG-aminoluciferin luminescence, 40 min. inhibition, % at 5 µM. 330,000 tested, 1.5% active;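 active = inhibition above about 50% at the single test dose, limit read from the data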;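 also: plate controls were DMSO with enzyme for no effect and no enzyme buffer wells for full effect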
SENP8 block-1 = inhibitors of human SENP8 protease; purified SENP8, Z-RLRGG-aminoluciferin cleavage, luminescence; inhibition, % at 10 µM; AID 2540; 330,000 tested, 1.2% active; Q96LD8; in the data active = inhibition above about 50%
UBC13 inh = blocks human UBC13 polyubiquitin chain formation; TR-FRET; 330,000 tested, 0.47% active; inhibition, % at 20 µM; AID 485273; in the data active = inhibition above about 45%, passing the limit was not always enough
SENP8 block-2 = inhibitors of human SENP8 protease; Q96LD8; recombinant SENP8, Nedd8 substrate fluorescence; inhibition, % at 20 µM; 360,000 tested, 0.64% active; AID 602440; in the data active = inhibition mostly above about 40%, no sharp cut-off; inactive = mostly below about 27%
SENP6 block = inhibitors of human SENP6 protease | inhibition, % at 10 µM | 330,000 tested, 1.8% active | AID 2599 | Recombinant SENP6 catalytic domain, aminoluciferin luminescence;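 active = inhibition above about 50% at the single tested dose, limit read from the data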;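 also: plate controls were DMSO wells with enzyme for no effect and DMSO wells lacking enzyme for full effect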
Apaf1 inhib = blocks human Apaf-1 apoptosome activity; O14727; 330,000 tested, 0.71% active; inhibition, % at 20 µM; AID 489030; reconstituted apoptosome caspase-3 activity, DEVD-Rh110 fluorescence; active = inhibition of at least 40% at 20 µM;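 also: plate controls were DMSO wells for no effect and DEVD-CHO caspase inhibitor wells for full effect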
Target sequence (O14727 whole entry, looked up): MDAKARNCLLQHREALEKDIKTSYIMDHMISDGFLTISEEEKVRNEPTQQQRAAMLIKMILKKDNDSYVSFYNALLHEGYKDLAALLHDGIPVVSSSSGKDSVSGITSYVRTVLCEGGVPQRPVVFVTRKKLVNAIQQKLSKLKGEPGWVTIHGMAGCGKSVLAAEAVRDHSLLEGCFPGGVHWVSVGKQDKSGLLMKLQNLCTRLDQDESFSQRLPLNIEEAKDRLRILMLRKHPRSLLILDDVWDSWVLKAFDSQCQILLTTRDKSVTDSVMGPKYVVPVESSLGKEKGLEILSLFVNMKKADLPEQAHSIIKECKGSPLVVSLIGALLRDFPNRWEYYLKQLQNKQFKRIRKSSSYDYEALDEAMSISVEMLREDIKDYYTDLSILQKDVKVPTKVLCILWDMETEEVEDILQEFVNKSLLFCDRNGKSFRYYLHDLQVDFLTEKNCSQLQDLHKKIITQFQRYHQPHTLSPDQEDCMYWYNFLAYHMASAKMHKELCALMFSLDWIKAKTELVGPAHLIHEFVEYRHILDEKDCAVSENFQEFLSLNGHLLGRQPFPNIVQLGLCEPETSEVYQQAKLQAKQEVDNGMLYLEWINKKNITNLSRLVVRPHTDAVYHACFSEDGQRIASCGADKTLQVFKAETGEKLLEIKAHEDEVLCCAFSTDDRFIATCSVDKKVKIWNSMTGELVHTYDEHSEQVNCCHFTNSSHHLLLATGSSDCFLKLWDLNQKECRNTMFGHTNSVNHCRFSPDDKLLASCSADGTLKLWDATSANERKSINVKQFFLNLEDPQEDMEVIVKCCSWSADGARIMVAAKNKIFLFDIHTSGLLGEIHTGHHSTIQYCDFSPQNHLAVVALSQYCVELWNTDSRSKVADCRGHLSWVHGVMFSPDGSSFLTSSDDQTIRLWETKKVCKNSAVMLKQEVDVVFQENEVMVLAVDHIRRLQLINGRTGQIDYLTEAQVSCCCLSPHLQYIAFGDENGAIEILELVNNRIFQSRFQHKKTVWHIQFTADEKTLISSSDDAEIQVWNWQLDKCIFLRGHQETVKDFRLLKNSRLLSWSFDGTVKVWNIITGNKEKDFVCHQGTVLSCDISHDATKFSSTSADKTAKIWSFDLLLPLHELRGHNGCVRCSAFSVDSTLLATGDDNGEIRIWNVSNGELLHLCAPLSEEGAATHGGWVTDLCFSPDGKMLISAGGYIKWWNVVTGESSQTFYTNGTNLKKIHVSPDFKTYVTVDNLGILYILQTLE
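Material: reconstituted apoptosome with Apaf-1, cytochrome c, caspase-9, procaspase-3, dATP / Buffer or medium: pH 7.5 Hepes buffer with CHAPS, BSA, DTT / Also added: cytochrome c with DEVD-Rh110 / Schedule: compound with Apaf-1, dATP, procaspase-3 30 min, then 50 min reaction, room temperature / Technique: rhodamine 110 fluorescence at Ex 480/Em 540 nm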
* hit, by the source's call.

Screening O=c1c2cc(Cl)ccc2nc(-c2ccc(Cl)c(Cl)c2)n1O returned SENP7 block 9, SENP8 block-1 15, UBC13 inh 4, SENP8 block-2 -19, SENP6 block 59* and Apaf1 inhib 7.
Screening CCCC(=O)Nc1nc2ccc(OC)cc2s1 returned SENP7 block 2, SENP8 block-1 2, UBC13 inh 2, SENP8 block-2 9, SENP6 block -6 and Apaf1 inhib 6.
For O=C(O)c1cccc(COc2ccccc2Cl)c1 the results were SENP7 block 5, SENP8 block-1 98*, UBC13 inh 0, SENP8 block-2 5, SENP6 block 99* and Apaf1 inhib 8.
O=C(c1ccccc1)c1ccc(-c2ccc(O)cc2)cc1 was read as SENP7 block 7, SENP8 block-1 51*, UBC13 inh 6, SENP8 block-2 -30, SENP6 block 50* and Apaf1 inhib 6.
For CC(Cl)=CCn1c(NCCc2ccccc2)nc2c1c(=O)n(C)c(=O)n2C the results were SENP8 block-2 22.
For N#Cc1ccc(CN2CCN(C(=O)C3CC(=O)N(c4ccccc4F)C3)CC2)cc1 (centres undefined) the results were SENP7 block 3, SENP8 block-1 -2, UBC13 inh 2, SENP8 block-2 3, SENP6 block 6 and Apaf1 inhib 1.
`Cc1ccc(NC(=O)c2noc3c2CCC3)cc1C` gave SENP8 block-2 28.
`COc1cc2c(cc1OC)C(c1ccc(-c3ccc(Cl)c(Cl)c3)o1)=NCC2` gave SENP7 block 19, SENP8 block-1 -1, UBC13 inh 5, SENP8 block-2 -75, SENP6 block 1 and Apaf1 inhib 41*.
For O=C(Nc1ccc(Oc2ccccc2)cc1)C1CCN(c2c3c(nc4ncnn24)CCC3)CC1 the results were SENP7 block -2, SENP8 block-1 -8, UBC13 inh 10, SENP8 block-2 13, SENP6 block 7 and Apaf1 inhib 41*.
For CC(C)(C)n1nnnc1C(c1ccccc1)N1CCN(CCN2CCOCC2)CC1 (centres undefined) the results were SENP8 block-2 5.
`CCCC(=O)N1c2ccccc2C(=C2SC(C(=O)OC)=C(C(=O)OC)S2)C(=S)C1(C)C` gave SENP7 block 5, SENP8 block-1 6, UBC13 inh -98, SENP8 block-2 67*, SENP6 block 4 and Apaf1 inhib 17.
Screening O=[N+]([O-])c1cc2c(cc1Br)CCN2 returned SENP7 block 6, SENP8 block-1 3, UBC13 inh -5, SENP8 block-2 13, SENP6 block -5 and Apaf1 inhib 6.
For N=C1CCC(=N)c2c1c(O)c1ccccc1c2O the results were SENP7 block 24, SENP8 block-1 39, UBC13 inh -86, SENP8 block-2 89*, SENP6 block 63* and Apaf1 inhib 77*.
For Cc1nc(CCNC(=O)C2CCC(=O)N(Cc3cccc(F)c3)C2)sc1C (centres undefined) the results were SENP7 block 2, SENP8 block-1 -5, UBC13 inh 8, SENP8 block-2 6, SENP6 block 3 and Apaf1 inhib -8.
Screening CC(Oc1ccc(Br)cc1)C(=O)NCC1(N2CCCCC2)CCCCC1 (centres undefined) returned SENP7 block 7, SENP8 block-1 1, UBC13 inh 20, SENP8 block-2 -6, SENP6 block -17 and Apaf1 inhib 39.
For Cc1ccc(S(=O)(=O)N(C)C)cc1NC(=O)COC(=O)COc1ccccc1[N+](=O)[O-] the results were SENP7 block -6, SENP8 block-1 -7, UBC13 inh -6, SENP8 block-2 0, SENP6 block -28 and Apaf1 inhib 7.
For NC1=NC[C@H](Cc2ccc(O)cc2)N1CC1CCCCC1 the results were SENP7 block -6, SENP8 block-1 0, UBC13 inh 14, SENP8 block-2 7, SENP6 block -10 and Apaf1 inhib 1.
For NC(=O)[C@@H]1CCCNc2c(I)cc([N+](=O)[O-])cc2C(=O)N[C@@H](CCCN=C(N)N)C(=O)N[C@@H](CCCN=C(N)N)C(=O)N1 the results were SENP7 block -3, SENP8 block-1 15, UBC13 inh 34, SENP6 block 2 and Apaf1 inhib 41*.
COc1ccc(/C=C/C(=O)Nc2ccccc2C(=O)O)cc1OC was read as SENP7 block 17, SENP8 block-1 63*, UBC13 inh -19, SENP8 block-2 -46, SENP6 block 72* and Apaf1 inhib 11.
`CC(=O)NN1C(=O)/C(=C\c2ccc(Br)o2)SC1=S` gave SENP7 block 5, SENP8 block-1 9, UBC13 inh -1, SENP8 block-2 29, SENP6 block -7 and Apaf1 inhib 15.
CC1CN(Cc2c(O)ccc3c(=O)c(-c4ccccc4)coc23)CC(C)O1 (centres undefined) was read as SENP7 block 3, SENP8 block-1 2, UBC13 inh 14, SENP8 block-2 -371, SENP6 block 0 and Apaf1 inhib 0.
Cc1ccc(-n2nc3ccc(N)cc3n2)cc1 was read as SENP7 block 34, SENP8 block-1 80*, UBC13 inh -13, SENP8 block-2 -496, SENP6 block 89* and Apaf1 inhib 82*.
For O=C1/C(=C\c2cc(Cl)c(O)c(Cl)c2)SC(=S)N1Cc1ccccc1 the results were SENP8 block-2 48*.
Screening COc1ccc(Cc2nnc(NC(=O)c3cccc(F)c3)s2)cc1OC returned SENP7 block 6, SENP8 block-1 9, UBC13 inh 3, SENP8 block-2 12, SENP6 block 3 and Apaf1 inhib 2.
For CC(=O)[C@@H]1[C@@H]2C(=O)N(C3CCCCC3)C(=O)[C@@H]2C2c3ccccc3C=CN21 (some centres undefined) the results were SENP7 block 30, SENP8 block-1 28, UBC13 inh -1, SENP6 block 55* and Apaf1 inhib 84*.
Screening O=C(CN1C(=O)C2CC=CCC2C1=O)OCC(=O)c1ccc(Cl)c([N+](=O)[O-])c1 (centres undefined) returned SENP7 block 5, SENP8 block-1 0, UBC13 inh -6, SENP8 block-2 5, SENP6 block -2 and Apaf1 inhib -2.
Screening O=C(O)c1cc(O)c2c(c1)[C@H]([C@H]1c3cc(C(=O)O)cc(O)c3C(=O)c3c(O[C@@H]4O[C@H](CO)[C@@H](O)[C@H](O)[C@H]4O)cccc31)c1cccc(OC3O[C@H](CO)[C@@H](O)[C@H](O)[C@H]3O)c1C2=O (some centres undefined) returned SENP7 block -56, SENP8 block-1 23, UBC13 inh inconclusive, SENP8 block-2 10, SENP6 block -70 and Apaf1 inhib 89*.
Screening O=C(/C=C/c1ccc(Cl)cc1Cl)c1nc2ccccc2[nH]1 returned SENP7 block 5, SENP8 block-1 -9, UBC13 inh -16, SENP8 block-2 -23, SENP6 block 15 and Apaf1 inhib 9.
For C=CCNc1nc(-c2ccc3c(c2)OCCO3)cs1 the results were SENP7 block 66*, SENP8 block-1 82*, UBC13 inh 10, SENP8 block-2 10, SENP6 block 90* and Apaf1 inhib -4.
